Measurements taken from ChEMBL document CHEMBL1126622, “2-substituted 1,2-dihydro-3H-dibenz[de,h]isoquinoline-1,3-diones. A new class of antitumor agent” (J Med Chem, 1993).

Assays:
L1210 [1] = assay: Tested against L1210 resistant murine leukemia cells by MTT tetrazolium dye assay; assay type: functional, cell-based; details: Mus musculus
In short: (§1)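 Suspension L1210 cells (drug-sensitive and multidrug-resistant lines), 50 000/well, drug added day 2 from DMSO stock serially diluted in PBS pH 7.4, 10^1–10^-5 μg/mL in half-log steps, final DMSO ≤0.1%; continuous 6-day exposure at 37 °C, 5% CO2; MTT added 4 h, formazan dissolved in DMSO, A570; percent of untreated control; six wells per concentration, IC50s averaged.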

L1210 [2] = assay: Tested against L1210 sensitive murine leukemia cells by MTT tetrazolium dye assay; assay type: functional, cell-based; details: Mus musculus; in short: as §1
OVCAR-3 = assay: Tested against OVCAR-3 human ovarian cancer cells by sulforhodamine B (SRB) assay; assay type: functional, cell-based
In short: (§2)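 Adherent UACC375 melanoma and OVCAR3 ovarian cells, SRB assay: plating and dosing as for MTT (50 000/well, 10^1–10^-5 μg/mL half-log, DMSO ≤0.1%), 8-day exposure; fixed with 10% TCA 1 h at 4 °C, stained 30 min with 0.4% SRB in 1% acetic acid, dye dissolved in 10 mM Tris base pH 10.5, OD 564 nm; six wells per concentration, IC50s averaged.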

[3] = Tested against UACC375 human melanoma cancer cells by sulforhodamine B (SRB) assay; assay type: functional, cell-based; details: Cancer cell lines; in short: as §2
[4] = Tested for in vitro for cardiotoxicity by performing neonatal rat heart myocyte assay method; assay type: functional
In short: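 Neonatal rat heart myocytes exposed to drug for 1 h; cytotoxicity read as cellular ATP/protein ratio relative to untreated controls; IC50 is the 1-h concentration halving this ratio.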

[5] = Average mean for IC50 values in the four cell lines (UACC375,OVCAR3,L1210 sensitive,L1210 resistant); assay type: functional; design: unit not given here
In short: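 Mean of the IC50 values from the four tumor lines: UACC375 and OVCAR3 by SRB (8-day exposure), sensitive and resistant L1210 by MTT (6-day continuous exposure).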

[6] = The quotient of the IC50 is the myocytes divided by the mean IC50 in the four cell lines (UACC375,OVCAR3,L1210 sensitive,L1210 resistant); assay type: ADME; details: read-out: Toxicity ratio
In short: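 Ratio of the myocyte IC50 (1-h exposure, ATP/protein ratio read-out) to the mean tumor-cell IC50 across the four lines, UACC375 and OVCAR3 by SRB, sensitive and resistant L1210 by MTT.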

[7] = Acid dissociation constant was determined; assay type: ADME
In short: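 Hydrochloride salt (0.165 mmol) dissolved in 0.982 N HCl to give 1 mequiv acid beyond amine protonation; stirred and titrated with 0.926 N NaOH with pH-meter monitoring.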

L1210 [8] = assay: Tested for percent increase in life span in L1210 leukemia cells after intraperitoneal dose of 30 mg/kg in mice; assay type: functional; details: Mus musculus, L1210, ip
In short: (§3)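 Standard NCI protocol: leukemia cells implanted intraperitoneally, with drug given ip on days 1, 5 and 9. Read-out is percent increase in life span, 100 × (treated life span − control life span)/control life span.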

L1210 [9] = assay: Tested for percent increase in life span in L1210 leukemia cells after intraperitoneal dose of 45 mg/kg in mice; assay type: functional; details: Mus musculus, L1210, ip; in short: as §3
B16 [10] = assay: Tested for percent tumor growth inhibition in B16 melanoma cells after intraperitoneal dose of 30 mg/kg in mice; details: Mus musculus, B16, ip; read-out: TGI
COLO 480 = assay: Tested against human colon carcinoma COLO 480 cell line in vitro; assay type: functional, cell-based
In short: (§4)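 Human colon carcinoma lines, MTT assay: 50 000 cells/well, drug added day 2 (DMSO stock diluted in PBS pH 7.4, 10^1–10^-5 μg/mL half-log steps, final DMSO ≤0.1%), 6-day exposure at 37 °C, 5% CO2; MTT 4 h, formazan in DMSO read at 570 nm vs untreated control; six wells per concentration, IC50 averaged.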

COLO 205 = assay: Tested against human colon carcinoma COLO 205 cell line in vitro; assay type: functional, cell-based; in short: as §4
HCT-15 = assay: Tested against human colon carcinoma HCT 15 cell line in vitro; assay type: functional, cell-based; in short: as §4
HT-29 = assay: Tested against human colon carcinoma HT 29 cell line in vitro; assay type: functional, cell-based; in short: as §4
L1210 [11] = assay: Tested for percent increase in life span in L1210 leukemia cells after intraperitoneal dose of 15 mg/kg in mice; assay type: functional; details: Mus musculus, L1210, ip; in short: as §3
L1210 [12] = assay: Tested for percent increase in life span in L1210 leukemia cells after intraperitoneal dose of 5 mg/kg in mice; assay type: functional; details: Mus musculus, L1210, ip
In short: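 Standard NCI protocol: leukemia cells implanted intraperitoneally, with drug given ip once daily on days 1–5. Read-out is percent increase in life span, 100 × (treated life span − control life span)/control life span.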

LoVo = assay: Tested against human colon carcinoma LoVo cell line in vitro; assay type: functional, cell-based; in short: as §4
B16 [13] = assay: Tested for percent tumor growth inhibition in B16 melanoma cells after intraperitoneal dose of 15 mg/kg in mice; details: Mus musculus, B16, ip; read-out: TGI

| Structure (SMILES) | IC50 (L1210 [1]) [nM] | IC50 (L1210 [2]) [nM] | IC50 (OVCAR-3) [nM] | IC50 [3] [nM] | IC50 [4] [µM] | Average [5] | selectivity ratio [6] | pKa [7] | ILS at 30 mg/kg (L1210 [8]) [%] | ILS at 45 mg/kg (L1210 [9]) [%] | inhibition in vivo at 30 mg/kg (B16 [10]) [%] | IC50 (COLO 480) [nM] | IC50 (COLO 205) [nM] | IC50 (HCT-15) [nM] | IC50 (HT-29) [nM] | ILS at 15 mg/kg (L1210 [11]) [%] | ILS at 5 mg/kg (L1210 [12]) [%] | IC50 (LoVo) [nM] | inhibition in vivo at 15 mg/kg (B16 [13]) [%] |
| --- | --- | --- | --- | --- | --- | --- | --- | --- | --- | --- | --- | --- | --- | --- | --- | --- | --- | --- | --- |
| O=C1c2cccc3cc4ccccc4c(c23)C(=O)N1c1cccnc1 | 554 | 544 | 1940 | 2490 | > 25 | 1380 | > 20 | – | – | – | – | – | – | – | – | – | – | – | – |
| O=C1c2cccc3cc4ccccc4c(c23)C(=O)N1N1CC1 | 791 | 791 | 7910 | 2530 | – | 3006 | – | – | – | – | – | – | – | – | – | – | – | – | – |
| CN(C)CCCN1C(=O)c2cccc3cc4ccccc4c(c23)C1=O | 82 | 54 | 462 | 245 | 11.4 | 211 | 113 | 7.3 | – | – | – | – | – | – | – | – | – | – | – |
| CCN1CCCC(N2C(=O)c3cccc4cc5ccccc5c(c34)C2=O)C1 (stereo not drawn) | 609 | 635 | 1180 | 1650 | 8.76 | 1020 | 8.3 | – | – | – | – | – | – | – | – | – | – | – | – |
| CCN1CCCC1CN1C(=O)c2cccc3cc4ccccc4c(c23)C1=O (stereo not drawn) | 55 | 36 | 214 | 119 | 15.2 | 106 | 143 | – | – | – | – | – | – | – | – | – | – | – | – |
| O=C1c2cccc3cc4ccccc4c(c23)C(=O)N1Cc1ccccn1 | 26700 | 26700 | 17400 | 12000 | > 25 | 20722 | > 1 | – | – | – | – | – | – | – | – | – | – | – | – |
| O=C1c2cccc3cc4ccccc4c(c23)C(=O)N1CCN1CCCCC1 | 51 | 51 | 89 | 178 | 10.4 | 92 | 13 | – | – | – | – | – | – | – | – | – | – | – | – |
| CN(C)CCN1C(=O)c2cccc3cc(N)cc(c23)C1=O [AMONAFIDE] | 625 | 625 | 2180 | 2030 | 48.4 | 1365 | 36 | 7.3 | 45 | 87.5 | 23 | – | – | – | – | – | – | – | – |
| CN(C)CCN1C(=O)c2cccc3cc4ccccc4c(c23)C1=O [AZONAFIDE] | 7 | 7 | 57 | 71 | 1.98 | 36 | 56 | 7.3 | 62.5 | 79 | – | 3 | 36 | 8 | 63 | 25 | 90 | 6 | 74 |

More lines, in order of falling IC50 (L1210 [1]), values ahead:

| IC50 (L1210 [1]) [nM] | IC50 (L1210 [2]) [nM] | IC50 (OVCAR-3) [nM] | Structure (SMILES) | IC50 [3] [nM] | IC50 [4] [µM] | Average [5] | selectivity ratio [6] | pKa [7] | ILS at 30 mg/kg (L1210 [8]) [%] | ILS at 45 mg/kg (L1210 [9]) [%] | inhibition in vivo at 30 mg/kg (B16 [10]) [%] | IC50 (COLO 480) [nM] | IC50 (COLO 205) [nM] | IC50 (HCT-15) [nM] | IC50 (HT-29) [nM] | ILS at 15 mg/kg (L1210 [11]) [%] | ILS at 5 mg/kg (L1210 [12]) [%] | IC50 (LoVo) [nM] | inhibition in vivo at 15 mg/kg (B16 [13]) [%] |
| --- | --- | --- | --- | --- | --- | --- | --- | --- | --- | --- | --- | --- | --- | --- | --- | --- | --- | --- | --- |
| 15500 | 6440 | 3870 | O=C1c2cccc3cc4ccccc4c(c23)C(=O)N1CCc1ccccn1 | 6440 | > 25 | 8054 | > 3 | 5.4 | – | – | – | – | – | – | – | – | – | – | – |
| 2670 | 1870 | 8020 | O=C1c2cccc3cc4ccccc4c(c23)C(=O)N1Cc1cccnc1 | 11400 | > 25 | 5983 | > 4 | – | – | – | – | – | – | – | – | – | – | – | – |
| 1790 | 187 | 16200 | CN(C)c1ccc(N2C(=O)c3cccc4cc5ccccc5c(c34)C2=O)cc1 | 4980 | 37.3 | 4537 | 8 | – | – | – | – | – | – | – | – | – | – | – | – |
| 512 | 512 | 639 | O=C1c2cccc3cc4ccccc4c(c23)C(=O)N1CCN1CCOCC1 | 511 | > 25 | 544 | > 50 | – | – | – | – | – | – | – | – | – | – | – | – |
| 463 | 174 | 1970 | O=C1c2cccc3cc4ccccc4c(c23)C(=O)N1CCN1CCNCC1 | 463 | 6.71 | 767 | 8.8 | – | – | – | – | – | – | – | – | – | – | – | – |
| 148 | 207 | 2430 | O=C1c2cccc3cc4ccccc4c(c23)C(=O)N1c1ncc[nH]1 | 1620 | – | 1103 | – | – | – | – | – | – | – | – | – | – | – | – | – |
| 142 | 76 | 163 | O=C1c2cccc3cc4ccccc4c(c23)C(=O)N1CCCN(CCO)CCO | 217 | 8.91 | 150 | 60 | – | – | – | – | – | – | – | – | – | – | – | – |
| 56 | 51 | 203 | CN1CCCC1CCN1C(=O)c2cccc3cc4ccccc4c(c23)C1=O (stereo not drawn) | 190 | 7.08 | 125 | 57 | – | – | – | – | – | – | – | – | – | – | – | – |
| 41 | 18 | 81 | O=C1c2cccc3cc4ccccc4c(c23)C(=O)N1CCNCCO | 67 | 0.943 | 52 | 18 | – | – | – | – | – | – | – | – | – | – | – | – |
| 20.6 | 10 | 44 | CNCCN1C(=O)c2cccc3cc4ccccc4c(c23)C1=O | 59 | 7.06 | 33 | 211 | – | – | – | – | – | – | – | – | – | – | – | – |
| 11.8 | 14.5 | 66 | O=C1c2cccc3cc4ccccc4c(c23)C(=O)N1CCN1CCCC1 | 39 | 0.92 | 33 | 28 | – | – | – | – | – | – | – | – | – | – | – | – |
